Assay results: ChEMBL document CHEMBL4689842, “EUbOPEN Chemogenomics Library wave 1” (2021)
“And” between values parts separate entries of the source, which are not always exact repeats. Identical values can stand only once.

How the values were obtained:
HEK-293T = assay: Incucyte cell viability with HEK293T; format: toxicity, cell-based; conditions: human, 10 µM, compound concentration 10 uM; also: filed as whole numbers so only -1 and 0 and 1 occur
U2OS = assay: Multiplex assay against U2OS; format: toxicity, cell-based; conditions: human
Outline: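 At seeding, live cells were stained with Hoechst33342, BioTracker Green Microtubule Cytoskeleton Dye, MitoTracker Red and Annexin V Alexa Fluor 680. After compound addition they were imaged on a CQ1 microscope at 37°C and 5% CO2, and CellPathfinder machine-learning gating sorted them into Hoechst high-intensity objects or normal cells, with normal cells further split into healthy, pyknosed or fragmented nuclei and pyknosed cells into mitotic or apoptotic. Tubulin, mitochondrial-mass and membrane-permeability phenotypes are given as per cents of cells with healthy nuclei.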

[1] = 12 h, 1 µM, compound concentration 1 uM, replicate 1
[2] = 12 h, 1 µM, compound concentration 1 uM, replicate 2
[3] = 12 h, 10 µM, compound concentration 10 uM, replicate 1
[4] = 12 h, 10 µM, compound concentration 10 uM, replicate 2
[5] = 24 h, 1 µM, compound concentration 1 uM, replicate 1
[6] = 24 h, 1 µM, compound concentration 1 uM, replicate 2
[7] = 24 h, 10 µM, compound concentration 10 uM, replicate 1
[8] = 24 h, 10 µM, compound concentration 10 uM, replicate 2
[9] = 48 h, 1 µM, compound concentration 1 uM, replicate 1
[10] = 48 h, 1 µM, compound concentration 1 uM, replicate 2
[11] = 48 h, 10 µM, compound concentration 10 uM, replicate 1
[12] = 48 h, 10 µM, compound concentration 10 uM, replicate 2

SMILES: CS(=O)(=O)N1CCCC(NC(=O)[C@H](CCC2CCCCC2)NC(=O)c2ccc(CNC(=O)c3cnc4ccccn34)cc2)C1 (some centres undefined) [SR-302]
- Growth Rate (HEK-293T; 0 h, replicate number 1, timepoint 0 hours): 0
- Growth Rate (HEK-293T; 6 h, replicate number 1, timepoint 6 hours): 0
- Growth Rate (HEK-293T; 12 h, replicate number 1, timepoint 12 hours): 0
- Growth Rate (HEK-293T; 18 h, replicate number 1, timepoint 18 hours): 0
- Growth Rate (HEK-293T; 24 h, replicate number 1, timepoint 24 hours): 0
- Population Apoptotic (%) (U2OS; [1]): 41% [middle of 4 runs]
- Population Fragmented Nuclei (%) (U2OS; [1]): 2% and 6% and 10% and 5%
- Population Healthy Nuclei (%) (U2OS; [1]): 92% and 78% and 82%
- Population Membrane Permeable-Phenotype (%) (U2OS; [1]): 12% and 6% and 4%
- Population Mitotic Cells (%) (U2OS; [1]): 80% and 39% and 58%
- Population Normal (%) (U2OS; [1]): 95% and 97% and 96% and 92%
- Population Pyknosed Nuclei (%) (U2OS; [1]): 5% and 10% and 11%
- Population Tubulin-Different-Phenotype (%) (U2OS; [1]): 18% and 32% and 29%
- Total Cell Count (U2OS; [1]): 258 [middle of 4 runs]
- Population Fragmented Nuclei (%) (U2OS; [2]): 8% and 12%
- Population Healthy Nuclei (%) (U2OS; [2]): 90% and 83% and 81% and 76%
- Population Hoechst High Intensity Objects (%) (U2OS; [2]): 10% and 6% and 16%
- Population Membrane Permeable-Phenotype (%) (U2OS; [2]): 7% [middle of 4 runs]
- Population Mitotic Cells (%) (U2OS; [2]): 100% and 60% and 66%
- Population Normal (%) (U2OS; [2]): 89% and 93% and 83%
- Population Pyknosed Nuclei (%) (U2OS; [2]): 8% [middle of 4 runs]
- Population Tubulin-Different-Phenotype (%) (U2OS; [2]): 15% and 17% and 14%
- Total Cell Count (U2OS; [2]): 84 [middle of 4 runs]
- Population Apoptotic (%) (U2OS; [3]): 56% [middle of 4 runs]
- Population Fragmented Nuclei (%) (U2OS; [3]): 11% and 10% and 2%
- Population Healthy Nuclei (%) (U2OS; [3]): 70% and 74% and 75% and 94%
- Population Hoechst High Intensity Objects (%) (U2OS; [3]): 11% and 5%
- Population Membrane Permeable-Phenotype (%) (U2OS; [3]): 13% and 12%
- Population Mitotic Cells (%) (U2OS; [3]): 65% [middle of 4 runs]
- Population Normal (%) (U2OS; [3]): 88% and 94%
- Total Cell Count (U2OS; [3]): 185 [middle of 4 runs]
- Population Fragmented Nuclei (%) (U2OS; [4]): 12% and 9% and 6%
- Population Healthy Nuclei (%) (U2OS; [4]): 80% and 83% and 86%
- Population Hoechst High Intensity Objects (%) (U2OS; [4]): 7% and 6% and 3%
- Population Membrane Permeable-Phenotype (%) (U2OS; [4]): 20% [middle of 4 runs]
- Population Normal (%) (U2OS; [4]): 92% and 93% and 96%
- Population Pyknosed Nuclei (%) (U2OS; [4]): 7% and 9% and 4%
- Total Cell Count (U2OS; [4]): 92 [middle of 4 runs]
- Population Apoptotic (%) (U2OS; [5]): 18% and 31% and 46%
- Population Fragmented Nuclei (%) (U2OS; [5]): 3% and 6% and 5% and 8%
- Population Healthy Nuclei (%) (U2OS; [5]): 90% and 85% and 87% and 81%
- Population Hoechst High Intensity Objects (%) (U2OS; [5]): 1% and 2% and 3%
- Population Membrane Permeable-Phenotype (%) (U2OS; [5]): 7% and 6% and 2% and 1%
- Population Mitotic Cells (%) (U2OS; [5]): 81% and 68% and 53%
- Population Normal (%) (U2OS; [5]): 98% and 97% and 96%
- Population Pyknosed Nuclei (%) (U2OS; [5]): 6% and 7% and 10%
- Total Cell Count (U2OS; [5]): 310 [middle of 4 runs]
- Population Fragmented Nuclei (%) (U2OS; [6]): 7%
- Population Healthy Nuclei (%) (U2OS; [6]): 91% and 84% and 88% and 93%
- Population Membrane Permeable-Phenotype (%) (U2OS; [6]): 9% and 8% and 5%
- Population Mitotic Cells (%) (U2OS; [6]): 66% and 50% and 85%
- Population Normal (%) (U2OS; [6]): 89% and 85% and 95%
- Population Pyknosed Nuclei (%) (U2OS; [6]): 1% and 8% and 2%
- Population Tubulin-Different-Phenotype (%) (U2OS; [6]): 24% [middle of 4 runs]
- Total Cell Count (U2OS; [6]): 97 [middle of 4 runs]
- Population Apoptotic (%) (U2OS; [7]): 62% [middle of 4 runs]
- Population Fragmented Nuclei (%) (U2OS; [7]): 10% and 11% and 5%
- Population Healthy Nuclei (%) (U2OS; [7]): 72% and 71% and 90%
- Population Hoechst High Intensity Objects (%) (U2OS; [7]): 8% and 6% and 1%
- Population Membrane Permeable-Phenotype (%) (U2OS; [7]): 11% and 13%
- Population Mitotic Cells (%) (U2OS; [7]): 51% [middle of 4 runs]
- Population Normal (%) (U2OS; [7]): 91% and 93% and 98%
- Total Cell Count (U2OS; [7]): 265 [middle of 4 runs]
- Population Apoptotic (%) (U2OS; [8]): 54% [middle of 4 runs]
- Population Fragmented Nuclei (%) (U2OS; [8]): 7% and 1% and 9%
- Population Healthy Nuclei (%) (U2OS; [8]): 77% and 82% and 89%
- Population Hoechst High Intensity Objects (%) (U2OS; [8]): 11% and 4% and 5%
- Population Membrane Permeable-Phenotype (%) (U2OS; [8]): 20% and 16% and 12%
- Population Mitotic Cells (%) (U2OS; [8]): 60% [middle of 4 runs]
- Population Normal (%) (U2OS; [8]): 88% and 95% and 94%
- Population Pyknosed Nuclei (%) (U2OS; [8]): 15% and 13%
- Total Cell Count (U2OS; [8]): 91 [middle of 4 runs]
- Population Apoptotic (%) (U2OS; [9]): 40% and 44% and 37%
- Population Fragmented Nuclei (%) (U2OS; [9]): 4% and 1% and 2%
- Population Healthy Nuclei (%) (U2OS; [9]): 92% and 90%
- Population Hoechst High Intensity Objects (%) (U2OS; [9]): 1% and 0%
- Population Membrane Permeable-Phenotype (%) (U2OS; [9]): 2%
- Population Mitochondria Different-Phenotype (%) (U2OS; [9]): 15% and 9% and 7%
- Population Mitotic Cells (%) (U2OS; [9]): 60% and 56% and 62%
- Population Normal (%) (U2OS; [9]): 98% and 99%
- Population Pyknosed Nuclei (%) (U2OS; [9]): 6% and 5%
- Population Tubulin-Different-Phenotype (%) (U2OS; [9]): 40% and 18% and 46%
- Total Cell Count (U2OS; [9]): 466 and 472
- Population Fragmented Nuclei (%) (U2OS; [10]): 6% and 3%
- Population Healthy Nuclei (%) (U2OS; [10]): 84% and 88% and 91%
- Population Hoechst High Intensity Objects (%) (U2OS; [10]): 9% and 2%
- Population Membrane Permeable-Phenotype (%) (U2OS; [10]): 7% and 4% and 1%
- Population Mitochondria Different-Phenotype (%) (U2OS; [10]): 11% and 5%
- Population Mitotic Cells (%) (U2OS; [10]): 44% and 91% and 66%
- Population Normal (%) (U2OS; [10]): 90% and 97%
- Population Pyknosed Nuclei (%) (U2OS; [10]): 9% and 8%
- Population Tubulin-Different-Phenotype (%) (U2OS; [10]): 30% and 26% and 12%
- Total Cell Count (U2OS; [10]): 93 and 189 and 109
- Population Apoptotic (%) (U2OS; [11]): 70% and 57%
- Population Fragmented Nuclei (%) (U2OS; [11]): 10%
- Population Healthy Nuclei (%) (U2OS; [11]): 74% and 73% and 72%
- Population Hoechst High Intensity Objects (%) (U2OS; [11]): 8%
- Population Membrane Permeable-Phenotype (%) (U2OS; [11]): 7% and 4%
- Population Mitochondria Different-Phenotype (%) (U2OS; [11]): 39% and 36% and 30%
- Population Mitotic Cells (%) (U2OS; [11]): 29% and 42%
- Population Normal (%) (U2OS; [11]): 91%
- Population Pyknosed Nuclei (%) (U2OS; [11]): 16% and 17%
- Population Tubulin-Different-Phenotype (%) (U2OS; [11]): 40% and 38% and 30%
- Total Cell Count (U2OS; [11]): 243 and 658 and 261
- Population Apoptotic (%) (U2OS; [12]): 76% and 46% and 90%
- Population Fragmented Nuclei (%) (U2OS; [12]): 9% and 6% and 8%
- Population Healthy Nuclei (%) (U2OS; [12]): 75% and 79% and 80%
- Population Hoechst High Intensity Objects (%) (U2OS; [12]): 7% and 5% and 1%
- Population Membrane Permeable-Phenotype (%) (U2OS; [12]): 20% and 16%
- Population Mitochondria Different-Phenotype (%) (U2OS; [12]): 59% and 41% and 44%
- Population Normal (%) (U2OS; [12]): 92% and 94% and 98%
- Population Pyknosed Nuclei (%) (U2OS; [12]): 15% and 13% and 10%
- Population Tubulin-Different-Phenotype (%) (U2OS; [12]): 48% and 33% and 39%
- Total Cell Count (U2OS; [12]): 146 and 92 and 114
